Compound activity as filed in PubChem.
An excerpt weighted towards active compounds, which were near 3% of everything screened.
HTR1A agonist: agonists of human 5-HT1a serotonin receptor; CHO 5-HT1a Ga15 NFAT-bla reporter, FRET ratio; 0% basal, 100% maximal reference agonist; activation, % at 10 µM; 0.56% of 65,000 active; AID 567;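 active = activation above the screen-wide mean activation plus 3 SD, cut at about 19% in these data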;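 note: 0% = DMSO wells and 100% = 5-CT at EC100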
Target sequence (P08908 whole entry, looked up): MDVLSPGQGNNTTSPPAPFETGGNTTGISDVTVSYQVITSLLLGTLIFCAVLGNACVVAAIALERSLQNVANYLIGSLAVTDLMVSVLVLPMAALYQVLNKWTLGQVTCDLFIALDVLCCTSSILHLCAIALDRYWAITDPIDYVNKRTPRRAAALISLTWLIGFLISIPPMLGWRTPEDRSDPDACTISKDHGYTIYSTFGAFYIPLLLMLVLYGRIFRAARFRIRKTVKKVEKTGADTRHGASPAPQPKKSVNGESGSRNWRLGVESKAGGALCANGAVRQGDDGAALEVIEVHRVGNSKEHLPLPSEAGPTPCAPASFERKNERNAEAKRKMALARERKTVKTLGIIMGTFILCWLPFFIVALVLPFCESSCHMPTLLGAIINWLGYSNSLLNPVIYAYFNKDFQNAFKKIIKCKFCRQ
5HT1a antag: 5-HT1a (human) receptor antagonism; CHO 5-HT1a Ga15 NFAT-bla reporter, antagonist mode; inhibition, % at 10 µM; 0.68% of 62,000 active; AID 612;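 active = inhibition above the mean of all tested compounds plus 3 SD, cut at about 43% in these data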;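 note: receptor stimulated by 5-CT agonist at 100 nM near EC80; beta-lactamase reporter measured by ratiometric fluorescence of a cleavable substrate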
5HT1E antag: blocks the human 5-HT1E serotonin receptor; P28566; CHO 5-HT1E Ga15 NFAT-bla reporter, FRET, antagonist; inhibition, % at 6 µM; 0.99% of 65,000 active; AID 571;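 active = inhibition above a set limit, the mean inhibition across every tested compound plus 3 SD, cut at about 29% in these data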;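 note: signal is the 460 over 535 nm emission ratio of beta-lactamase substrate; 0% = agonist plus DMSO wells and 100% = wells without agonist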
HTR1E agonist: 5-HT1E (human) receptor agonism. P28566. CHO 5-HT1E Ga15 NFAT-bla reporter, FRET; 0% DMSO wells, 100% control agonist wells. activation, % at 6 µM. 0.69% of 65,000 active;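 active = activation above a set limit, the screen-wide mean activation plus 3 SD, cut at about 8.5% in these data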;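 note: 100% = positive control agonist at 1 µM giving full maximal response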
S1P3 agonist: agonists of human S1P3 receptor; activation, % at 4.5 µM; 0.1% of 60,000 active; Q99500; S1P3 NFAT-BLA reporter cells, agonism, FRET ratio; relative to 1 µM S1P, basal subtracted;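 active = activation above the screen-wide mean plus 3 SD, cut at about 4.5% in these data, passing the limit was not always enough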
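Measure – % activation relative to 1 µM S1P (100%), per plate · System – stable CHO line with human S1P3, Gα16, NFAT-BLA reporter · Timing – cells plated overnight, compound 4 h 37 °C, substrate 2 h RT · Technique – fluorescent BLA substrate, ex 405 nm, em 460/535 nm ratio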
S1P1 ag-PAM: agonists and agonism potentiators of human S1P1 receptor; S1P1 CRE-bla cells, forskolin, beta-lactamase FRET, potentiator mode; S1P1 agonist co-added at EC20, 2 nM; 100% = saturating reference agonist, 0% = basal; activation, % at 9.5 µM; 0.57% of 56,000 active;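 active = activation above a cutoff set at the mean activation of all tested compounds plus 3 SD, cut at about 54% in these data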;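 note: forskolin at 4 µM as EC80 and the EC20 agonist is SEW2871; 100% = SEW2871 at its EC100 plus forskolin at EC80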
* marks the source's active call; other numbers are inactive results; . = no result shown.

SMILES	HTR1A agonist	5HT1a antag	5HT1E antag	HTR1E agonist	S1P3 agonist	S1P1 ag-PAM
CN(C)S(=O)(=O)c1ccc(NC(=O)c2cc3ccccc3o2)cc1	21*	-8	20	0	-2	14
Cc1cc(C)c(N2C(=NC(=O)CCCC(=O)O)SC3CS(=O)(=O)CC32)c(C)c1 (configuration not stated)	0	-10	-6	-1	-1	5
C=CCn1c(=O)c2ccccc2n2c(SCc3nc(N)nc(Nc4ccccc4C)n3)nnc12	0	-46	30*	0	0	-55
CSc1cccc(NC(=O)Nc2ccccc2)c1	0	26	17	10*	-2	11
N=c1n(CCN2CCCC2)c2ccccc2n1CC(O)c1ccco1 (configuration not stated)	1	2	6	0	0	-4
N=c1c(C(=O)NCc2ccc(F)cc2)cc2c(=O)n3ccccc3nc2n1CC1CCCO1 (configuration not stated)	30*	-19	-15	9.1*	6	-176
CCOC(=O)CCS(=O)(=O)c1nc(-c2ccccc2)cc(C(F)(F)F)n1	0	86*	54*	1	-1	.
CCCS(=O)(=O)N1CCCC(C(=O)NCC2CCCO2)C1 (configuration not stated)	-5	-6	-8	0	-1	-34
COC(=O)c1ccc(C)c(NS(=O)(=O)c2ccc3c(c2)OCCO3)c1	-1	33	60*	-1	-1	5
Cc1cc(/C=c2/sc3nc4ccccc4n3c2=O)c(C)n1-c1ccccn1	8	.	-10	1	-1	101*
CC(=O)n1cc(C2C(=O)CCCC2=O)c2ccccc21	-7	14	-3	0	0	-9
COc1ccccc1NC(=O)C1=C(C)NC2=C(C(=O)CCC2)C1c1ccc2c(c1)OCO2 (configuration not stated)	1	5	-3	0	0	17
C=C(C)n1c(=O)[nH]c2ccccc21	-6	-12	1	0	-2	-21
Cc1ccc(N2C(=O)CC(N3CCN(C4CCc5ccccc5C4)CC3)C2=O)cc1 (configuration not stated)	20*	14	9	0	-2	8
COCCn1c(=NC(=O)CSCC(=O)Nc2cc(C)on2)sc2cc(C(=O)OC)ccc21	1	5	5	0	.	.
O=C(OC1CCOC1=O)c1ccc2ncsc2c1 (configuration not stated)	-2	1	-2	0	1	1
NS(=O)(=O)c1ccc(NC(=O)c2ccccc2C(=O)N2CCCCC2)cc1	-1	-5	-4	-1	0	-5
O=C(Nn1cnnc1)c1ccc(F)c(S(=O)(=O)N2CCCCC2)c1	-3	-9	-5	0	0	-16
CCOC(=O)CCc1nn(C)c(=O)c2ccccc12	1	-4	40*	0	.	.
O=C(c1cccc(Cl)c1)N1CCN(Cc2ccccc2F)CC1	-1	-1	1	0	-1	.
O=C(Nc1c(-c2ccccc2)nc2sccn12)c1ccccc1	0	-4	-8	0	-1	-32
CC(C)CSc1nc(N2CCOCC2)c2c(c1C#N)CC(C)(C)SC2	-1	.	29*	-1	-3	-12
CN1CC(=O)N/C1=N\C(=O)Nc1ccc2c(c1)N(C)C(=O)CS2	-1	-6	-3	-1	.	.
O=C(COC(=O)c1ccco1)NCc1ccco1	-2	8	6	0	-1	1
COc1cccc(CNC(=O)Cn2cccc2)c1	-2	-2	-8	24*	0	-2
COc1cc(OC)cc(OCC(O)Cn2ccnc2)c1 (configuration not stated)	-1	-3	-4	1	0	-12
c1ccc2c(c1)oc1c(N3CCN(Cc4ccc5c(c4)OCO5)CC3)ncnc12	63*	29	-10	0	-1	92*
CCOc1cc(-c2cc(-c3ccc(N)cc3)nc(N)c2C#N)ccc1O	6	4	30*	2	1	0
c1ccc2c(c1)[nH]c1c(N3CCC4(CC3)OCCO4)ncnc12	4	.	22	-1	-7	14
